KCC2 mod = KCC2 cotransporter modulators, thallium flux, primary screen, cell-based, HEK293 KCC2, FluoZin-2 fluorescence, MLSMR; Solute carrier family 12 member 5 (Homo sapiens), Q9H2X9; KCC2 cells, thallium flux FluoZin-2 fluorescence; B-score of Tl+ flux slope (higher = more flux/activation; lower = inhibition) at 10 µM; 190,000 tested, 2.2% active; AID 1456, 2008;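 active means thallium flux slope and its plate-corrected score both differing from the plate sample mean at a set confidence after two filtering rounds, in either direction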;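 further: slope of fluorescence scaled to starting intensity during 10 to 20 s after thallium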
KCNQ1 inh = inhibitors of human KCNQ1 channel, primary screen, cell-based, thallium flux, high-throughput | Potassium voltage-gated channel subfamily KQT member 1 (Homo sapiens), P51787 | CHO-K1 KCNQ1, FluxOR thallium flux fluorescence; stronger effect = higher value | B-score at 10 µM | 310,000 tested, 1.3% active | AID 2642, 2010;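 active means compounds whose thallium flux B-score, printed positive for inhibition, exceeds three library SD while starting fluorescence stays within three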;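 further: channel opened by potassium depolarization with thallium stimulus after 20 min compound exposure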
KCNQ1 act = potentiators or activators of KCNQ1 channel, primary screen, cell-based, thallium flux, high-throughput | Potassium voltage-gated channel subfamily KQT member 1 (Homo sapiens), P51787 | CHO-K1 KCNQ1, thallium flux FluxOR fluorescence; stronger effect = higher value | B-score at 10 µM | 310,000 tested, 0.35% active | AID 2648, 2010;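 active means fluorescence ratio B-score, a plate-corrected score, at least three library SD, with initial intensity B-score within 5 SD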
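Material: CHO-K1 cells stably expressing KCNQ1. Medium: assay buffer for compound exposure, DMSO matched across wells. Reagent: K+/Tl+ depolarizing stimulus. Compound dosing: single-concentration screen. Times: 37 °C overnight plating, 90-min dark dye load, 20-min compound pretreatment. Technique: FluxOR Tl+ flux fluorescence.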
hERG rescue = hERG rescue from dofetilide block, primary screen, cell-based, CHO-hERG, FluxOR thallium flux, dofetilide IC70 | 310,000 tested, 0.51% active | Voltage-gated inwardly rectifying potassium channel KCNH2 (Homo sapiens), Q12809 | dofetilide IC70 present | activation (rescue from dofetilide block), less the hit threshold, % at 10 µM;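 active means activation above the mean of controls blocked by dofetilide plus 5 SD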;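 further: thallium influx through hERG after potassium depolarization seen as dye fluorescence rise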
KCNK3 block = human KCNK3 channel inhibitors, primary screen, CHO cells, FluxOR thallium flux, B-score. FluxOR fluorescence; stronger effect = lower value. B-score at 10 µM. AID 602410, 2012. 340,000 tested, 0.84% active. Potassium channel subfamily K member 3 (Homo sapiens), O14649;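 active means B-score under library mean minus 4 SD, starting fluorescence ratio at most library mean plus 5 SD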;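 further: more negative B-score means stronger inhibition of thallium flux through KCNK3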
Target sequence (O14649 whole entry, looked up): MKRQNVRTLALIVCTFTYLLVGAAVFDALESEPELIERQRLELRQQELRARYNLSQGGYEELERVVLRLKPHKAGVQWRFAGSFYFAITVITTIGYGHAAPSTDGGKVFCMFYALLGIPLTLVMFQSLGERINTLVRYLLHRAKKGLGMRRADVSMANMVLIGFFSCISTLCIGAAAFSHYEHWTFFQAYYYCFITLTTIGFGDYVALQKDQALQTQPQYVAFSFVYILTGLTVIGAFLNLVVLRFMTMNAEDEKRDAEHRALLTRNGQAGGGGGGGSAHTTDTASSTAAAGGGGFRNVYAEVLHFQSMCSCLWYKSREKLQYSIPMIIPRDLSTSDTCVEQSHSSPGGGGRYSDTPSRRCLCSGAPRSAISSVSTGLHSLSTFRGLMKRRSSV
KCNK9 block = KCNK9 potassium channel inhibitors, primary screen, HEK293 cells, thallium flux; 310,000 tested, 1.2% active; FluxOR thallium flux fluorescence; stronger effect = lower value; Potassium channel subfamily K member 9 (Homo sapiens), Q9NPC2; B-score at 10 µM; AID 488922, 2010;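 active means ratio B-score over 3 SD below the library mean, with starting fluorescence within 5 SD of its mean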;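 further: negative B-score means less thallium flux so channel inhibition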
KCNK9 block conf = KCNK9 potassium channel inhibitors, confirmation, HEK293 cells, thallium flux, duplicate; shares compounds with KCNK9 block; inhibition, % at 10 µM; 4,900 tested, 43% active; FluxOR thallium flux fluorescence; AID 492992, 2010;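 active means thallium signal inhibited by more than 5 SD of the compound-free buffer control wells, on both duplicate plates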
Kir21 sel = mouse Kir2.1 channel inhibition, confirmation, selectivity assay for KCNK9 modulator project, cell-based, HEK293, thallium flux; 4,900 tested, 4% active; Kir2.1 cells, FluxOR thallium flux fluorescence; inhibition, % at 10 µM; shares compounds with KCNK9 block;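 active means thallium signal drop more than 5 SD beyond the mean of the no-compound control wells, seen in both duplicate plates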;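 further: signal is fluorescence rise after thallium addition divided by baseline fluorescence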
Target sequence (P35561 whole entry, looked up): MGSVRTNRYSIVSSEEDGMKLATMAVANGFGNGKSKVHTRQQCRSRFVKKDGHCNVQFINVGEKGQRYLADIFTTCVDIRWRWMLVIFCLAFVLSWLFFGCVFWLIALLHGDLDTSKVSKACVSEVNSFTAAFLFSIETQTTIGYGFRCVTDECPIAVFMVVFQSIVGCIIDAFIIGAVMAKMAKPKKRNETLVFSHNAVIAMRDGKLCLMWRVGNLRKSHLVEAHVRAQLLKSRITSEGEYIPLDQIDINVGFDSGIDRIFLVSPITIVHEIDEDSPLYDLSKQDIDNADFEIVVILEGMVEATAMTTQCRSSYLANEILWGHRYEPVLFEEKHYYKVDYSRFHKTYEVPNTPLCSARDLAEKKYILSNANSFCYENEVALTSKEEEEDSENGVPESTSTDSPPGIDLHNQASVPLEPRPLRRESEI
HEK293 Tl ctr = thallium flux in non-induced HEK293 cells, confirmation, counter-screen for KCNK9 inhibitor project, cell-based, second counter screen, non-induced KCNK9-HEK293. shares compounds with KCNK9 block. FluxOR thallium flux. inhibition, % at 10 µM. 4,900 tested, 40% active. AID 492997, 2010;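 active means thallium signal drop beyond 5 SD of the untreated control mean, on both duplicate plates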
Of the large screens only hits and unclear results are named; the others gave an inactive call (follow-up assays come after a bar, where shown). The list is not random: actives were taken first. Their share in the collection is about 4.1%.

CCOC(=O)/C(=N\Nc1cc(C(F)(F)F)ccc1Cl)N(CC)CC	KCNK9 block -13 | KCNK9 block conf 54% | Kir21 sel inactive | HEK293 Tl ctr 42%
Cc1ccccc1C(=NC(=O)c1ccccc1)c1ccccc1	KCNK9 block -10 (no result: KCC2 mod) | KCNK9 block conf 47% | Kir21 sel inactive | HEK293 Tl ctr 46%
Cc1ccc(-c2nc(N)sc2CC(=O)OCC(=O)N2C(C)CCCC2C)cc1 (centres undefined)	none | KCNK9 block conf inactive | Kir21 sel inactive | HEK293 Tl ctr inactive
CN(C)c1ccc(C(=O)c2ccc(N(C)C)c3ccccc23)cc1	none | KCNK9 block conf inactive | Kir21 sel inactive | HEK293 Tl ctr inactive
O=C(Cc1ccc([N+](=O)[O-])cc1)Nc1nccs1	KCNK9 block -20 | KCNK9 block conf inactive | Kir21 sel inactive | HEK293 Tl ctr inactive
CCOc1ccc(C(=O)NCC(=O)NCC2CCCCC2)cc1OCC	none (no result: KCC2 mod)
Cc1ccc(SCc2cc(=O)[nH]c(/N=C(\N)Nc3ccc(C)c(C)c3)n2)cc1	none | KCNK9 block conf inactive | Kir21 sel inactive | HEK293 Tl ctr inactive
CC(C)C[C@H](NC(=O)c1nc[nH]c1C(=O)NCC(=O)OCc1ccccc1)C(=O)OCc1ccccc1	none (no result: KCC2 mod) | KCNK9 block conf inactive | Kir21 sel inactive | HEK293 Tl ctr inactive
COc1ccc(O)c(/C=N/Nc2nc(Nc3ccccc3)nc(-n3nc(C)cc3C)n2)c1	KCNQ1 inh 10, KCNK9 block -12 | KCNK9 block conf 46% | Kir21 sel inactive | HEK293 Tl ctr inactive
COc1cccc(N=Nc2ccc(O)c3ncccc23)c1	hERG rescue 15.6 (no result: KCC2 mod) | KCNK9 block conf inactive | Kir21 sel inactive | HEK293 Tl ctr inactive
Cn1cc(/C=N/n2cnc3scc(-c4ccc(Cl)cc4)c3c2=O)c2ccccc21	none (no result: KCC2 mod) | KCNK9 block conf inactive | Kir21 sel inactive | HEK293 Tl ctr inactive
O=S(=O)(c1ccc(Br)cc1)n1c(Cc2ccccc2)nc2ccccc21	none
CCOc1ccc(-n2c(=S)sc3c(=O)n(-c4ccc(F)cc4)c(SCC(=O)O)nc32)cc1	none (no result: KCC2 mod)
CCOC(=O)C1CCN(CCCSc2ccc(Cl)cc2)CC1	none (no result: KCC2 mod) | KCNK9 block conf inactive | Kir21 sel inactive | HEK293 Tl ctr inactive
COc1cc(C(=O)NCCCN2CCCC2=O)cc(Br)c1OCc1ccccc1	none (no result: KCC2 mod, KCNQ1 inh, KCNQ1 act, hERG rescue, KCNK9 block)
CCOc1ccccc1NC(=S)NC(=O)C1CCCCC1	none (no result: KCC2 mod)
CCOC(=O)N1CCC(n2c(SCC(=O)NCCC3=CCCCC3)nc3ccccc3c2=O)CC1	none | KCNK9 block conf inactive | Kir21 sel inactive | HEK293 Tl ctr inactive
COc1ccc(C(=O)NCc2ccc(-c3nc4ccccc4s3)cc2)cc1OC	none
Cc1ccc(SCCN2CCC(C)CCC2=O)cc1 (centres undefined)	none (no result: KCC2 mod)
O=C(OCc1cc(=O)n2cc(Br)ccc2n1)c1ccc(Cl)c(S(=O)(=O)NCc2ccccc2)c1	KCNK9 block -11 | KCNK9 block conf inactive | Kir21 sel inactive | HEK293 Tl ctr inactive
Cc1cc(C)n(CC(O)Cn2c3ccccc3c3ccccc32)n1 (centres undefined)	none
C/C(=N\NC(=O)c1ccccc1)c1ccccc1F	none
NC(=O)c1ncn([C@@H]2O[C@H](CNCc3cccn3-c3ccncc3)[C@@H](O)[C@H]2O)n1	none (no result: KCC2 mod, KCNQ1 inh, KCNQ1 act, hERG rescue, KCNK9 block)
COc1ccc(-n2c(SCC(=O)Nc3ccc4c(c3)OCO4)nc3ccccc3c2=O)cc1	KCNK9 block -9.29 | KCNK9 block conf 38.5% | Kir21 sel inactive | HEK293 Tl ctr 35.5%
O=C(C1=C[C@H](c2ccc(Br)cc2)C[C@H](OCCCCO)O1)N1CCN(Cc2ccccc2)CC1	none | KCNK9 block conf inactive | Kir21 sel inactive | HEK293 Tl ctr inactive
CCOc1ncccc1C(=O)Nc1cccc(S(=O)(=O)N2CCOCC2)c1	none (no result: KCC2 mod, KCNQ1 inh, KCNQ1 act, hERG rescue, KCNK9 block)
O=C1CC(=C(c2ccccc2)c2ccccc2)C(=O)N1CCN1CCN(c2cccc(Cl)c2)CC1	none | KCNK9 block conf inactive | Kir21 sel inactive | HEK293 Tl ctr inactive
NC(=O)CSc1nc2scc(-c3ccc(Cl)cc3)c2c(=O)n1Cc1ccccc1	none
CC(C)(C)[C@H]1COC(=O)[C@H](NC(=O)OCC2c3ccccc3-c3ccccc32)C/C=C\C[C@@H](CC(=O)N[C@@H](CO)Cc2ccccc2)C(=O)N1	none (no result: KCC2 mod, KCNQ1 inh, KCNQ1 act, hERG rescue, KCNK9 block)
CCN(CC(=O)Nc1c(F)cccc1F)C(=O)c1ccc(OCC(=O)N2CCOCC2)c(OC)c1	none (no result: KCC2 mod, KCNQ1 inh, KCNQ1 act, hERG rescue, KCNK9 block)
c1ccc(C(c2ccccc2)N2CCN(Cc3nnnn3C3CCCC3)CC2)cc1	KCNK9 block -8.98 (no result: KCC2 mod) | KCNK9 block conf 41.0% | Kir21 sel inactive | HEK293 Tl ctr inactive
CCOC(=O)C1(Cc2ccccc2)CCN(Cc2cccc3nccnc23)CC1	none | KCNK9 block conf inactive | Kir21 sel inactive | HEK293 Tl ctr inactive
CN(Cc1ccccc1)C(NC(=O)c1ccco1)C(Cl)(Cl)Cl (centres undefined)	none (no result: KCC2 mod)
FC(F)Oc1ccc(NC(=S)NCc2cccnc2)cc1	none
O=C(Nc1cccc(C(F)(F)F)c1)C1(c2ccccc2)CC1	KCNK9 block -12 | KCNK9 block conf 53% | Kir21 sel inactive | HEK293 Tl ctr 37%
CCCCCCCCCCCCN1[C@@H](CC(=O)O)c2cc(C(F)(F)F)ccc2S1(=O)=O	none (no result: KCC2 mod) | KCNK9 block conf inactive | Kir21 sel inactive | HEK293 Tl ctr inactive
CCOc1ccccc1NC(=O)c1cccc(NC(=O)c2ccco2)c1	KCNK3 block -9.9, KCNK9 block -9.4 | KCNK9 block conf 45% | Kir21 sel inactive | HEK293 Tl ctr inactive
COc1cccc(-c2ccc(SCc3ccccn3)nn2)c1	none | KCNK9 block conf inactive | Kir21 sel inactive | HEK293 Tl ctr inactive
CSc1cc(SC)ncn1	none (no result: KCC2 mod, KCNQ1 inh, KCNQ1 act, hERG rescue, KCNK9 block)
Cc1ccc(NC(=O)c2cccc3c2C(=O)N(C2CCCCC2)C3)c(Cl)c1	KCNK9 block -18 (no result: KCC2 mod) | KCNK9 block conf 55.5% | Kir21 sel inactive | HEK293 Tl ctr 43.5%
CCOC(=O)C1(CCc2ccccc2)CCN(Cc2cccc3nccnc23)CC1	none | KCNK9 block conf inactive | Kir21 sel inactive | HEK293 Tl ctr 23.0%
Cc1ccc(N=Nc2c(O)ccc3n[nH]nc23)cc1	none | KCNK9 block conf inactive | Kir21 sel inactive | HEK293 Tl ctr inactive
Cc1ccccc1-n1c(SCC(=O)c2c(N)n(C3CC3)c(=O)[nH]c2=O)nnc1N1CCOCC1	none (no result: KCC2 mod, KCNQ1 inh, KCNQ1 act, hERG rescue, KCNK9 block)
O=C(NC1CCCCCC1)c1cc(S(=O)(=O)N2CCC3(CC2)OCCO3)ccc1F	none (no result: KCC2 mod) | KCNK9 block conf inactive | Kir21 sel inactive | HEK293 Tl ctr inactive
CN(C(=O)c1cccc(NC(=O)Cc2ccc(NC(=O)C3CCCN(C(=O)C4CCC4)C3)cc2)c1)C1CCCC1 (centres undefined)	none (no result: KCC2 mod, KCNQ1 inh, KCNQ1 act, hERG rescue, KCNK9 block)
